Measured values published in ChEMBL document CHEMBL1147971, “Evaluation of N-(phenylmethyl)-4-[5-(phenylmethyl)-4,5,6,7-tetrahydro-1H-imidazo[4,5-c]pyridin-4-yl]benzamide inhibitors of Mycobacterium tuberculosis growth” (Bioorg Med Chem Lett, 2007).
In brackets after ≈: the same amount, converted by molar mass. Activity calls are given as the source filed them. The calls are words filed in the database; no cut-off is given here.

How the values were obtained:
[1] = test system: Mycobacterium tuberculosis; assay: Antibacterial activity against Mycobacterium tuberculosis; type: functional
Method in brief: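 M. tuberculosis broth cultures grown in 96-well microtitre plates with drug. Growth read indirectly by metabolic reduction of fluorescent Alamar blue. MIC taken as the minimum drug concentration giving 50% inhibition of growth.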

[2] = Cytotoxicity against HEPG2 cells; type: cell-based; conditions: human; for cytotoxicity: read-out: Inhibition; for CC50: read-out: TC50 (the source's name)
Staphylococcus aureus = assay: Antibacterial activity against Staphylococcus aureus ATCC 29213; type: functional, organism-based
[3] = Permeability across artificial cell membrane; type: ADME; conditions: for Papp: not told, read-out: permeability
Method in brief: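 High-throughput artificial membrane assay measuring passive diffusion of compound across a phospholipid monolayer.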

[4] = Mycobacterium tuberculosis, read-out: MIC

Which MIC [1, 4] does the source give for `COc1ccc(CNC(=O)c2ccc(C3c4nc[nH]c4CCN3Cc3cccc(Cl)c3Cl)cc2)cc1` (stereo in doubt; 8e) here?
The MIC was 32 µM (≈ 16.7 µg/mL).

With `COc1ccc(CNC(=O)c2ccc(C3c4nc[nH]c4CCN3c3ccc4ccccc4c3)cc2)cc1` (configuration not stated) as the compound, how does the MIC [1, 4] read?
The MIC was 32 µM (≈ 15.6 µg/mL).

And the cytotoxicity [2]?
The cytotoxicity was 25%.

What about the CC50 [2] of the same compound?
The CC50 was over 12.4 µM.

Which MIC [1, 4] does the source give for `COc1ccc(CNC(=O)c2ccc(C3c4nc[nH]c4CCN3Cc3cc(OC)c(OC)cc3OC)cc2)cc1` (configuration not stated) here?
The MIC was 63 µM (≈ 34.2 µg/mL).

And the Activity (Staphylococcus aureus)?
Its Activity is “Active”.

And the cytotoxicity [2]?
The cytotoxicity was 20%.

What about the CC50 [2] of the same compound?
Its CC50 is over 11.5 µM.

Which MIC [1] does the source give for `COc1ccc(CNC(=O)c2ccc(C3c4nc[nH]c4CCN3Cc3cccc(Cl)c3)cc2)cc1` (stereo in doubt; 9c) here?
The MIC was 32 µM (≈ 15.6 µg/mL).

And the permeability [3]?
The permeability was 21 ×10⁻⁶ cm/s.

Which MIC [1, 4] does the source give for `COc1ccc(CNC(=O)c2ccc(C3c4nc[nH]c4CCN3Cc3cccc(Cl)c3)cc2)cc1` (stereo in doubt; 9d) here?
Its MIC is 63 µM (≈ 30.7 µg/mL).

What about the Papp [3] of the same compound?
Its Papp is 21 ×10⁻⁶ cm/s.

With `COc1ccc(CNC(=O)c2ccc(C3c4nc[nH]c4CCN3Cc3cccc(Cl)c3Cl)cc2)cc1` (stereo in doubt; 9b) as the compound, how does the MIC [1] read?
The MIC was 63 µM (≈ 32.9 µg/mL).

What about the permeability [3] of the same compound?
Its permeability is 8 ×10⁻⁶ cm/s.

With `O=C(NCc1ccccc1)c1ccc(C2c3nc[nH]c3CCN2Cc2cccc(Cl)c2Cl)cc1` (configuration not stated) as the compound, how does the MIC [1, 4] read?
The MIC was 32 µM (≈ 15.7 µg/mL).

For `O=C(NCc1ccccc1)c1ccc(C2c3nc[nH]c3CCN2Cc2cccc(Cl)c2)cc1` (configuration not stated), which MIC [1, 4] is on record?
The MIC was 32 µM (≈ 14.6 µg/mL).

For `COc1ccc(CNC(=O)c2ccc(C3c4nc[nH]c4CCN3Cc3cccc(Cl)c3Cl)cc2)cc1` (stereo in doubt; 9a), which Papp [3] is on record?
The Papp was 8 ×10⁻⁶ cm/s.

Which results are given for `COc1ccc(CNC(=O)c2ccc(C3c4nc[nH]c4CCN3Cc3cccc(Cl)c3)cc2)cc1` (stereo in doubt; 8f)?
cytotoxicity [2]: 25%; CC50 [2]: > 12.8 µM

Which MIC [1, 4] does the source give for `O=C(NCc1ccccc1)c1ccc(C2c3nc[nH]c3CCN2c2ccc3ccccc3c2)cc1` (configuration not stated) here?
Its MIC is 16 µM (≈ 7.34 µg/mL).

What about the cytotoxicity [2] of the same compound?
The cytotoxicity was over 20%.

What about the CC50 [2] of the same compound?
Its CC50 is over 13.2 µM.
